From PubChem
DENV2 CPE – protects cells from dengue virus 2 cytopathic effect. DENV2-infected cells, cytopathic effect rescue, plate reader. CPE inhibition, % at 9.99 µM. 350,000 tested, 1.7% active. AID 651640; in the data active = CPE inhibition above about 20%, passing the limit was not always enough; tested in BHK-21 cells
FN deposition inh – fibronectin deposition inhibition. inhibition, % at 12.6 µM. AH1F fibroblasts, Alexa488-fibronectin deposition fluorescence, overnight. AID 743247. 350,000 tested, 0.086% active;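 active = mean inhibition across replicates of 30% or more, regardless of how many single replicates reach that level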
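test system = AH1F fibroblasts assembling fluorescent fibronectin matrix | quantity = 10000 AH1F cells per well | buffer or medium = DMEM plus 2% serum, read in PBS | doses = single dose, pinned | incubation = 1 h cell attachment, overnight exposure to compound and label | detection = fluorescence at 485 nm excitation, 525 nm emission | read-out basis = inhibition from reduced deposited-fibronectin fluorescence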
Xi reactivation – X-chromosome reactivation activator; XiGFP mouse fibroblasts, % GFP-positive cells imaging, 3 d; cells co-treated with 5-aza-dC sensitizer; scaled so ellipticine positive control = 100%; 360,000 tested, 0.055% active; activation, % at 7.58 µM; AID 743238;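 active = mean normalized replicate activation at least 10% and every replicate at or above 10%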
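Material: SV40-immortalized XiGFP fibroblast cells, line 68-5-11 | Buffer or medium: DMEM containing 5-aza-dC | Dosing: One concentration, pinned | Times: 3 d treatment, 15 min room-temperature fixation | Controls: Ellipticine 6 µM positive control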
SIRT5 inh – inhibitors of human sirtuin-5 desuccinylase | inhibition, % at 15 µM | AID 652115 | Q9NXA8 | Purified SirT5, succinyl-peptide AMC, trypsin-coupled fluorescence | 330,000 tested, 1.1% active; in the data active = inhibition above about 15%
Target sequence (Q9NXA8 whole entry, looked up): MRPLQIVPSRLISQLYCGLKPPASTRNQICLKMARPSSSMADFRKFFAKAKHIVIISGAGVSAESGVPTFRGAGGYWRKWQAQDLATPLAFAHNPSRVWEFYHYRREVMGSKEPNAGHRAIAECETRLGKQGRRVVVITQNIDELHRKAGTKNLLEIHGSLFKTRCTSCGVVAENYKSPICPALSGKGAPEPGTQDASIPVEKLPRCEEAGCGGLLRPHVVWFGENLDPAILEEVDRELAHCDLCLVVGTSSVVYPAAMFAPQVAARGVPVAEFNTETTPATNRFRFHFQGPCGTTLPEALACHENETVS
FGF22 binding – FGF22 (human) thermal shift binding; recombinant FGF22 thermal shift, SYPRO orange fluorescence; percent of sucrose octasulfate shift, DMSO zero; activity (Tm shift, normalised), % at 9.99 µM; 340,000 tested, 1.5% active;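 active = mean Tm shift, scaled 0 neutral to 100 positive control, at about 1.3% or above, every replicate too, limit read from the data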
Target sequence (Q9HCT0 whole entry, looked up): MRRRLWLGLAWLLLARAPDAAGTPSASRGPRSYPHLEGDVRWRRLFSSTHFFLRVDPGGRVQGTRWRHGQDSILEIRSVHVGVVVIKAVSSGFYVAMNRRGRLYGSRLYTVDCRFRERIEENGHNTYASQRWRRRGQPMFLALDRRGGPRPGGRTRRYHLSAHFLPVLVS
ARNT TACC3 PPI – ARNT/TACC3 interaction disruption; Q9Y6A5; AlphaScreen His-ARNT PAS-B/GST-TACC3 binding, luminescence; TACC3 fragment carries E629A point mutation; inhibition, % at 9.99 µM; 390,000 tested, 0.66% active;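 active = mean inhibition of replicates at least 50% and at least half of replicates each reaching 50%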
Large screens that a line does not name were inactive; ! = not active in a repeat. In the library only some 3.8% were active in any assay of this set; here they are far more common.

C[C@H](CO)N1C[C@H](C)[C@H](CN(C)C(=O)Nc2ccc(F)cc2)Oc2cc(/C=C/c3ccccc3)ccc2S1(=O)=O	SIRT5 inh 21 (no result: FN deposition inh, Xi reactivation)
Cc1nc(CN2CCCCC2)cc(=O)[nH]1	FGF22 binding 43.2
COc1ccc(/C=C(\C#N)C(=O)OCC(=O)NCc2ccccc2)cc1	FGF22 binding 34
FC(F)(F)c1cccc(-c2nn[nH]n2)c1	none
C[C@H]1CCCCO[C@@H](CN(C)C(=O)Nc2cccc3ccccc23)[C@@H](C)CN([C@@H](C)CO)C(=O)c2cc(NS(=O)(=O)c3ccccc3)ccc2O1	DENV2 CPE inconclusive
COCC#Cc1cnc2c(c1)C(=O)N([C@H](C)CO)C[C@@H](C)[C@H](CN(C)C(=O)Cc1ccccc1)O2	SIRT5 inh 31 (no result: FN deposition inh)
Cc1noc(C)c1S(=O)(=O)Nc1ccc2c(c1)C(=O)N([C@H](C)CO)C[C@H](C)[C@H](CN(C)Cc1ccc(C(F)(F)F)cc1)OCCCC[C@H](C)O2	none (no result: FN deposition inh)
CC[C@@]12C(=O)N(c3ccc(C)cc3)C(=O)N1[C@H](c1ccc(OC)cc1)[C@@H]1C(=O)N(C(C)(C)C)C(=O)[C@@H]12	SIRT5 inh 20
C[C@@H]1CCCCO[C@@H](CN(C)Cc2ccc(C(F)(F)F)cc2)[C@H](C)CN([C@@H](C)CO)C(=O)c2cc(NS(=O)(=O)c3ccc(F)cc3)ccc2O1	SIRT5 inh 19
O=C(C[C@@H]1C=C[C@H](NC(=O)c2ccccc2)[C@H](CO)O1)Nc1ccc(-c2ccccc2)cc1	none
C[C@H](CO)N1C[C@H](C)[C@@H](CN(C)Cc2ccc(-c3ccccc3)cc2)Oc2ccc(NC(=O)Nc3cccc4ccccc34)cc2CC1=O	none (no result: DENV2 CPE, FN deposition inh, SIRT5 inh, FGF22 binding, ARNT TACC3 PPI)
COc1ccc(C(C(=O)NC2CCCC2)N2CCc3ccccc32)cc1 (stereo not given)	DENV2 CPE 57.0
O=C(NCCN1CCC(n2c(=O)[nH]c3ccccc32)CC1)c1cccnc1	none (no result: ARNT TACC3 PPI)
O=C(NCC1CCCO1)C(=O)N/N=C/c1cc(Cl)ccc1O (stereo not given)	ARNT TACC3 PPI 46
CC(=O)c1c(O)ccc2c(-c3ccccc3)cc(=O)oc12	none (no result: DENV2 CPE, SIRT5 inh, FGF22 binding)
CC(=O)Nc1cccc(NC(=O)c2ccc(C)c([N+](=O)[O-])c2)c1	SIRT5 inh 17 (no result: FN deposition inh)
CC(=O)c1ccc(OCc2cccc(C(F)(F)F)c2)cc1O	FGF22 binding 43
CC1CN(S(=O)(=O)c2ccc(CN3C(=O)c4cccnc4C3=O)cc2)c2ccccc2O1 (stereo not given)	none
COc1ccc(NC(=O)N(C)C[C@@H]2Oc3ccc(NC(=O)c4ccncc4)cc3CC(=O)N([C@@H](C)CO)C[C@H]2C)cc1	none (no result: FN deposition inh)
CC(=O)c1ccccc1NC(=O)COC(=O)c1ccccc1NC(=O)c1ccccc1	FGF22 binding 16
C[C@H](CO)N1C[C@H](C)[C@@H](CN(C)Cc2ccc3c(c2)OCO3)Oc2c(NC(=O)C3CCCCC3)cccc2C1=O	DENV2 CPE 122.4!
COc1ccc(CN2C(=O)c3cccnc3C2=O)cc1S(=O)(=O)NCc1ccccc1	ARNT TACC3 PPI 47.9
C[C@@H]1CN([C@H](C)CO)S(=O)(=O)c2ccc(C#Cc3ccc(F)cc3)cc2O[C@H]1CN(C)S(=O)(=O)c1ccc(F)cc1	SIRT5 inh 26
Cc1nc2c(-c3ccc(Cl)cc3)c(C)[nH]n2c(=O)c1Cc1ccccc1	SIRT5 inh 17
CO[C@@H]1CN(C)C(=O)c2ccc(NC(=O)Nc3ccccc3F)cc2OC[C@@H](C)N(C(=O)Nc2ccccc2F)C[C@H]1C	DENV2 CPE inconclusive
COc1ccc2c3c(n(C)c2c1)[C@H](CO)N(C(=O)c1ccccn1)CC31CN(C(=O)c2ccccn2)C1	none (no result: FN deposition inh, ARNT TACC3 PPI)
CCCS(=O)(=O)N1CCN(C2Cc3ccccc3C2)CC1	SIRT5 inh 17
O=C(c1ccc(F)cc1)N1CCCCN2[C@@H](CO)[C@@H](c3ccc(C#CC4(O)CCCC4)cc3)[C@@H]2C1	DENV2 CPE 36 (no result: FN deposition inh)
CCc1cc2c(=O)c(-c3nc4ccccc4n3C)coc2c(CN2CCOCC2)c1O	none
CC(C)(C)[C@@H]1C=C(C(=O)N2CCOCC2)O[C@H](OCc2ccc(CO)cc2)C1	none
